Assay results published in article PMC11612064 (EJNMMI Radiopharmacy and Chemistry, 2024).

Tests used:
ACE2 = ACE2 (Homo sapiens, UniProt Q9BYF1); assay: In vivo biodistribution studies; design: species or system humanized ACE2 mice; details: 30 min after injection, i.v. tail vein 3.7 MBq/kg, mean ± SD, n = 3
Method in brief: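 Male humanized ACE2 knock-in mice (C57BL/6 background, 6 weeks old) under 1.5% isoflurane, kept warm, received the ¹⁸F-labelled test compound by lateral tail vein and were killed by cervical dislocation 30 min later. Organs were weighed and gamma-counted, decay-corrected to euthanasia, and reported as %ID/g. Anti-ACE2 IHC AOD (integrated optical density/area) was linearly regressed against %ID/g.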

[1] = target: bovine carboxypeptidase A; details: ref Wang et al. [2024], Joshi et al. [2016]; cited from earlier work
human ACE2 = details: ref Wang et al. [2024], Joshi et al. [2016]; cited from earlier work
human testicular ACE = details: ref Wang et al. [2024], Joshi et al. [2016]; cited from earlier work

ACE2, sequence (Q9BYF1 18-805): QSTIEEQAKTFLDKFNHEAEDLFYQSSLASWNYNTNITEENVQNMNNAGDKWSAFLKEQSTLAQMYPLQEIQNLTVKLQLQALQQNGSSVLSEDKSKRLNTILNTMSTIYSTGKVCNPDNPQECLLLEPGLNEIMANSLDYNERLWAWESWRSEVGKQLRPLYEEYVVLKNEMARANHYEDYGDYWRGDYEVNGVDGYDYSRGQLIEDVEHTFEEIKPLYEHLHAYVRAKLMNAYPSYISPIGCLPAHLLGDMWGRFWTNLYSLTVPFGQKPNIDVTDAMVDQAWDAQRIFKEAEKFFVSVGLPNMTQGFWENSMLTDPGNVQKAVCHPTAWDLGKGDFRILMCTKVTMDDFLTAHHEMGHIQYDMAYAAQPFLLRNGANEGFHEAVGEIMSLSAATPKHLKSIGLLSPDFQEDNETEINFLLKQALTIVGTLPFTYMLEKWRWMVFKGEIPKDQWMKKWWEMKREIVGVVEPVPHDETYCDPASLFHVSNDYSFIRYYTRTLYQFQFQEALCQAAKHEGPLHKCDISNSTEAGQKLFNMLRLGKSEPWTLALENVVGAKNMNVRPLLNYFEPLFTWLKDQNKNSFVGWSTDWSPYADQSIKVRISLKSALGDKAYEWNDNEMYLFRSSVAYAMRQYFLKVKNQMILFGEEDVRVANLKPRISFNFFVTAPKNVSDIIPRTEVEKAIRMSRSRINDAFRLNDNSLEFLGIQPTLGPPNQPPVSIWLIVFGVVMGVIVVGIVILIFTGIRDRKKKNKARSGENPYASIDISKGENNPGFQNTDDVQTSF

SMILES: CC(C)C[C@H](N[C@@H](Cc1cncn1Cc1cc([18F])cc(Cl)c1)C(=O)O)C(=O)O [^18F-MLN-4760]
- Tissue uptake, Belly fat (ACE2): 0.48 ± 0.45 %ID/g
- Tissue uptake, Cerebellum (ACE2): 0.40 ± 0.22 %ID/g
- Tissue uptake, Cerebrum (ACE2): 3.18 ± 4.31 %ID/g
- Tissue uptake, Eyeball (ACE2): 2.84 ± 0.74 %ID/g
- Tissue uptake, Heart (ACE2): 3.26 ± 0.28 %ID/g
- Tissue uptake, Kidneys (ACE2): 4.73 ± 0.58 %ID/g
- Tissue uptake, Large intestine (ACE2): 3.34 ± 1.88 %ID/g
- Tissue uptake, Liver (ACE2): 2.31 ± 0.77 %ID/g
- Tissue uptake, Lung (ACE2): 2.49 ± 1.09 %ID/g
- Tissue uptake, Medulla (ACE2): 1.83 ± 0.27 %ID/g
- Tissue uptake, Muscle (ACE2): 2.27 ± 0.75 %ID/g
- Tissue uptake, Oesophagus (ACE2): 11.32 ± 4.13 %ID/g
- Tissue uptake, Parotid (ACE2): 1.93 ± 0.79 %ID/g
- Tissue uptake, Shoulder fat (ACE2): 2.84 ± 1.56 %ID/g
- Tissue uptake, Small intestine (ACE2): 2.74 ± 0.90 %ID/g
- Tissue uptake, Spleen (ACE2): 1.58 ± 2.11 %ID/g
- Tissue uptake, Stomach (ACE2): 3.34 ± 2.71 %ID/g
- Tissue uptake, Testicles (ACE2): 2.91 ± 1.95 %ID/g

SMILES: CC(C)C[C@H](N[C@@H](Cc1cncn1Cc1cc(Cl)cc(Cl)c1)C(=O)O)C(=O)O [MLN-4760]
- IC50 [1]: 27 µM
- IC50 (human ACE2): 0.00044 µM
- IC50 (human testicular ACE): > 100 µM
